In PubChem BioAssay AID651740 (Broad Institute, 2012) one finds inhibition data, which are given here for 5 molecules.

SMILES strings stand for the structures. Among all 5,600 compounds or so, about 1,200 (21%) were called active. Another 3% or so got no clear call; they are omitted. The list is a sample of the results. Unmarked numbers belong to inactive results.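 How the source made its calls: active means mean inhibition above about 95%, with at least 55% of replicates also reaching it (limit read from the data); inconclusive means meets just one of the two conditions; inactive means meets neither condition.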

The assay in a line: Trypanosoma cruzi growth blockers in host fibroblasts – NIH3T3 host cells, beta-gal parasites, cherry-pick, set 2, confirmation (AID 651740).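 Further: plate controls were neutral control median for no effect and positive control median for full effect.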 The settings on record: T. cruzi beta-gal in NIH3T3, GalScreen luminescence, 90 h; at 2.09 µM; stronger effect = higher value. The procedure, abridged: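 Timing: host attachment 3 h, co-culture ≥90 h, lysis 60 min / Test system: NIH/3T3 host cells with beta-gal T. cruzi Tulahuen C4 / Quantity: 5,000 fibroblasts/well / Dosing: single point, 100 nL compound in DMSO pinned per well / Buffer or medium: 2% FBS DMEM with PSG / Detection: GalScreen luminescence (substrate 1:25 in Buffer B) after cell lysis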
For `COc1ccc(C#Cc2ccc([C@H]3[C@H](CO)N4CCCCN(C(=O)Cc5ccccc5)C[C@@H]34)cc2)cc1`, the inhibition (in general, the drop in the measured response relative to a control, in per cent) was 111% (active).

Consider `C/C=C/c1ccc([C@H]2[C@H](CO)N3CCCCN(C(=O)Cc4ccncc4)C[C@@H]23)cc1`, for which the inhibition is 82.3%.

`O=C(Cc1cccnc1)N1CCCCN2[C@@H](CO)[C@H](c3ccc(C#CC4CCCC4)cc3)[C@@H]2C1`: the inhibition was 46.3%.

`COc1ccc(-c2ccc([C@H]3[C@H](CO)N4CCCCN(C(=O)Cc5ccncc5)C[C@@H]34)cc2)cc1`: the inhibition is 66.4%.

For the molecule `O=C(Cc1ccccn1)N1CCCCN2[C@@H](CO)[C@@H](c3ccc(C#Cc4ccccc4)cc3)[C@@H]2C1`, the inhibition is 56.8%.
